# Assay results published in ChEMBL document CHEMBL5058577, “EUbOPEN Chemogenomics Library 2 (Multiplex)” (2022).
# System: Fibroblast
# Test: Multiplex assay against human fibroblast
# Assay type: toxicity, cell-based
# Summary of the method: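 Values for tubulin, mitochondrial-mass and membrane-permeability phenotypes are per cents of cells with healthy nuclei. These cells were identified by CellPathfinder machine-learning gating of live cells that had been stained at seeding with Hoechst33342, BioTracker Green Microtubule Cytoskeleton Dye, MitoTracker Red and Annexin V Alexa Fluor 680 and imaged on a CQ1 microscope at 37°C and 5% CO2 after compound addition. The gating first set Hoechst high-intensity objects apart from normal cells, then split normal cells into healthy, pyknosed or fragmented nuclei, and pyknosed cells into mitotic or apoptotic.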
# [1] = 12 h, 1 µM, compound concentration 1 uM, replicate 1
# [2] = 12 h, 1 µM, compound concentration 1 uM, replicate 2
# [3] = 12 h, 10 µM, compound concentration 10 uM, replicate 1
# [4] = 12 h, 10 µM, compound concentration 10 uM, replicate 2
# [5] = 24 h, 1 µM, compound concentration 1 uM, replicate 1
# [6] = 24 h, 1 µM, compound concentration 1 uM, replicate 2
# [7] = 24 h, 10 µM, compound concentration 10 uM, replicate 1
# [8] = 24 h, 10 µM, compound concentration 10 uM, replicate 2
# [9] = 48 h, 1 µM, compound concentration 1 uM, replicate 1
# [10] = 48 h, 1 µM, compound concentration 1 uM, replicate 2
# [11] = 48 h, 10 µM, compound concentration 10 uM, replicate 1
# [12] = 48 h, 10 µM, compound concentration 10 uM, replicate 2
smiles,measurement,setting,value
N[C@](CC1c2ccccc2Oc2ccccc21)(C(=O)O)[C@H]1C[C@@H]1C(=O)O,Population Apoptotic (%),[1],44%
same,Population Fragmented Nuclei (%),[1],12%
same,Population Healthy Nuclei (%),[1],73%
same,Population Hoechst High Intensity Objects (%),[1],4%
same,Population Membrane Permeable-Phenotype (%),[1],0%
same,Population Mitochondria Different-Phenotype (%),[1],1%
same,Population Mitotic Cells (%),[1],56%
same,Population Normal (%),[1],95%
same,Population Pyknosed Nuclei (%),[1],13%
same,Population Tubulin-Different-Phenotype (%),[1],27%
same,Total Cell Count,[1],189
same,Population Apoptotic (%),[2],58%
same,Population Fragmented Nuclei (%),[2],18%
same,Population Healthy Nuclei (%),[2],59%
same,Population Hoechst High Intensity Objects (%),[2],1%
same,Population Membrane Permeable-Phenotype (%),[2],7%
same,Population Mitotic Cells (%),[2],41%
same,Population Normal (%),[2],98%
same,Population Pyknosed Nuclei (%),[2],21%
same,Population Tubulin-Different-Phenotype (%),[2],37%
same,Total Cell Count,[2],113
same,Population Apoptotic (%),[3],50%
same,Population Fragmented Nuclei (%),[3],13%
same,Population Healthy Nuclei (%),[3],66%
same,Population Hoechst High Intensity Objects (%),[3],1%
same,Population Membrane Permeable-Phenotype (%),[3],2%
same,Population Mitochondria Different-Phenotype (%),[3],2%
same,Population Mitotic Cells (%),[3],50%
same,Population Normal (%),[3],98%
same,Population Pyknosed Nuclei (%),[3],20%
same,Population Tubulin-Different-Phenotype (%),[3],22%
same,Total Cell Count,[3],203
same,Population Apoptotic (%),[4],26%
same,Population Fragmented Nuclei (%),[4],20%
same,Population Healthy Nuclei (%),[4],59%
same,Population Hoechst High Intensity Objects (%),[4],7%
same,Population Membrane Permeable-Phenotype (%),[4],0%
same,Population Mitochondria Different-Phenotype (%),[4],7%
same,Population Mitotic Cells (%),[4],73%
same,Population Normal (%),[4],92%
same,Population Tubulin-Different-Phenotype (%),[4],33%
same,Total Cell Count,[4],119
same,Population Apoptotic (%),[5],68%
same,Population Fragmented Nuclei (%),[5],12%
same,Population Healthy Nuclei (%),[5],73%
same,Population Hoechst High Intensity Objects (%),[5],2%
same,Population Membrane Permeable-Phenotype (%),[5],2%
same,Population Mitochondria Different-Phenotype (%),[5],2%
same,Population Mitotic Cells (%),[5],32%
same,Population Normal (%),[5],97%
same,Population Pyknosed Nuclei (%),[5],13%
same,Population Tubulin-Different-Phenotype (%),[5],25%
same,Total Cell Count,[5],183
same,Population Apoptotic (%),[6],33%
same,Population Fragmented Nuclei (%),[6],27%
same,Population Healthy Nuclei (%),[6],49%
same,Population Hoechst High Intensity Objects (%),[6],4%
same,Population Membrane Permeable-Phenotype (%),[6],6%
same,Population Mitochondria Different-Phenotype (%),[6],1%
same,Population Mitotic Cells (%),[6],66%
same,Population Normal (%),[6],95%
same,Population Pyknosed Nuclei (%),[6],22%
same,Population Tubulin-Different-Phenotype (%),[6],44%
same,Total Cell Count,[6],123
same,Population Apoptotic (%),[7],57%
same,Population Fragmented Nuclei (%),[7],10%
same,Population Healthy Nuclei (%),[7],68%
same,Population Hoechst High Intensity Objects (%),[7],1%
same,Population Membrane Permeable-Phenotype (%),[7],1%
same,Population Mitochondria Different-Phenotype (%),[7],3%
same,Population Mitotic Cells (%),[7],42%
same,Population Normal (%),[7],98%
same,Population Pyknosed Nuclei (%),[7],20%
same,Population Tubulin-Different-Phenotype (%),[7],30%
same,Total Cell Count,[7],193
same,Population Apoptotic (%),[8],35%
same,Population Fragmented Nuclei (%),[8],18%
same,Population Healthy Nuclei (%),[8],66%
same,Population Hoechst High Intensity Objects (%),[8],2%
same,Population Mitochondria Different-Phenotype (%),[8],4%
same,Population Mitotic Cells (%),[8],64%
same,Population Normal (%),[8],97%
same,Population Pyknosed Nuclei (%),[8],15%
same,Population Tubulin-Different-Phenotype (%),[8],34%
same,Total Cell Count,[8],113
same,Population Apoptotic (%),[9],62%
same,Population Fragmented Nuclei (%),[9],17%
same,Population Healthy Nuclei (%),[9],68%
same,Population Hoechst High Intensity Objects (%),[9],2%
same,Population Membrane Permeable-Phenotype (%),[9],0%
same,Population Mitochondria Different-Phenotype (%),[9],2%
same,Population Mitotic Cells (%),[9],37%
same,Population Normal (%),[9],97%
same,Population Pyknosed Nuclei (%),[9],14%
same,Population Tubulin-Different-Phenotype (%),[9],26%
same,Total Cell Count,[9],189
same,Population Apoptotic (%),[10],23%
same,Population Fragmented Nuclei (%),[10],36%
same,Population Healthy Nuclei (%),[10],48%
same,Population Hoechst High Intensity Objects (%),[10],8%
same,Population Membrane Permeable-Phenotype (%),[10],9%
same,Population Mitochondria Different-Phenotype (%),[10],5%
same,Population Mitotic Cells (%),[10],76%
same,Population Normal (%),[10],91%
same,Population Tubulin-Different-Phenotype (%),[10],65%
same,Total Cell Count,[10],125
same,Population Apoptotic (%),[11],45%
same,Population Fragmented Nuclei (%),[11],14%
same,Population Healthy Nuclei (%),[11],68%
same,Population Hoechst High Intensity Objects (%),[11],5%
same,Population Membrane Permeable-Phenotype (%),[11],1%
same,Population Mitochondria Different-Phenotype (%),[11],2%
same,Population Mitotic Cells (%),[11],54%
same,Population Normal (%),[11],94%
same,Population Pyknosed Nuclei (%),[11],16%
same,Population Tubulin-Different-Phenotype (%),[11],32%
same,Total Cell Count,[11],198
same,Population Apoptotic (%),[12],27%
same,Population Fragmented Nuclei (%),[12],27%
same,Population Healthy Nuclei (%),[12],63%
same,Population Hoechst High Intensity Objects (%),[12],3%
same,Population Membrane Permeable-Phenotype (%),[12],2%
same,Population Mitotic Cells (%),[12],72%
same,Population Normal (%),[12],96%
same,Population Pyknosed Nuclei (%),[12],9%
same,Population Tubulin-Different-Phenotype (%),[12],28%
same,Total Cell Count,[12],115
